The results in this text go back to ChEMBL document CHEMBL1124112, “Indoline analogues of idazoxan: potent alpha 2-antagonists and alpha 1-agonists” (J Med Chem, 1988).

Assay [1] has as its system Adrenergic receptor alpha-2 (Rattus norvegicus). The assay can be described thus: Agonism at alpha-2 adrenergic receptor, determined as dose required to produce a two fold shift of the cumulative dose-response curve to UK-14304 on the twitch response in rat vas deferens.
Assay [2] has as its system Rattus norvegicus. Nature of the assay: In vivo ED40 is the raising diastolic blood pressure by 40 mm Hg in pithed rats. (postjunctional). The note with it: Artery. Format: functional. Put shortly: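 Pithed rats, compound given iv in cumulative doses. ED40 is the dose (μg/kg) raising diastolic blood pressure by 40 mmHg. Separate groups of rats (n = 4-6).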
Assay [3] deals with Rattus norvegicus. Nature of the assay: In vivo dose required to inhibit vas deferens contraction by 25% after pretreatment with prazosin in pithed rats. (prejunctional). Type of assay: functional. The procedure, abridged:
(§1)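 Pithed rats pretreated with prazosin (1 mg/kg). Compound given iv in cumulative doses. ED25 is the dose (μg/kg) inhibiting vas deferens contraction by 25%. Separate groups of rats (n = 4-6).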

The target in assay [4] is Adrenergic receptor alpha-1 (Rattus norvegicus) (UniProt P15823+P23944+P43140). Nature of the assay: Agonism at alpha-1 adrenergic receptor, determined as the dose required to produce a two fold shift of the cirazoline on diastolic blood pressure. Format: functional, tissue-based. As to conditions: Artery.
In assay [5] the target is T1, Adrenergic receptor alpha-2 (Rattus norvegicus) (UniProt P22086+P19328+P22909). Nature of the assay: Antagonist potency towards alpha-2 adrenergic receptor determined as the dose required to produce a two fold shift of the dose-response curve to UK-14304 on the twitch response of the vas deferens (in vitro);AG- agonist. Format: functional, tissue-based. The note with it: filed as agonist.

Assay [6] deals with Rattus norvegicus. Nature of the assay: In vivo antagonist dose producing two fold shift of cirazoline in pithed rats. (postjunctional); AG- agonist. Type of assay: functional, organism-based. As to conditions: filed as agonist. Put shortly:
(§2)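 Pithed rats, iv. Antagonist given before a cumulative dose-response curve to cirazoline on diastolic blood pressure. DR2 is the antagonist dose (μg/kg) giving a twofold rightward shift. Separate groups of rats (n = 4-6).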

Assay [7] addresses T1, Adrenergic receptor alpha-2 (Rattus norvegicus). Nature of the assay: Antagonism at alpha-2 adrenergic receptor, determined as dose required to produce a two fold shift of the dose-response curve to UK-14304 on the twitch response in rat vas deferens. Format: functional, tissue-based. The procedure, abridged: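 Pithed rats, iv. Antagonist given before a cumulative dose-response curve to UK-14,304 on the vas deferens twitch response. DR2 is the antagonist dose (μg/kg) giving a twofold shift of the curve. Separate groups of rats (n = 4-6).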

Assay [8] relates to Adrenergic receptor alpha-1 (Rattus norvegicus). Nature of the assay: […] towards alpha-1 adrenergic receptor determined as the dose required to produce a two fold shift of the cirazoline on diastolic blood pressure (in vitro). As to conditions: Artery.
For assay [9], the system named is Rattus norvegicus. Nature of the assay: In vivo antagonist dose producing two fold shift of UK-14,304 in pithed rats. (prejunctional).
The test system of assay [10] is Rattus norvegicus. The assay can be described thus: In vivo antagonist dose producing two fold shift of cirazoline in pithed rats. (postjunctional);AG- agonist. Format: functional, organism-based. As to conditions: filed as agonist. Put shortly: as §2
Assay [11] concerns Rattus norvegicus. Nature of the assay: In vivo dose required to inhibit vas deferens contraction by 25% after pretreatment with prazosin in pithed rats. (prejunctional); ant- antagonist. Format: functional, organism-based. As to conditions: filed as antagonist. Put shortly: as §1

T1 sequence (P19328 whole entry, looked up): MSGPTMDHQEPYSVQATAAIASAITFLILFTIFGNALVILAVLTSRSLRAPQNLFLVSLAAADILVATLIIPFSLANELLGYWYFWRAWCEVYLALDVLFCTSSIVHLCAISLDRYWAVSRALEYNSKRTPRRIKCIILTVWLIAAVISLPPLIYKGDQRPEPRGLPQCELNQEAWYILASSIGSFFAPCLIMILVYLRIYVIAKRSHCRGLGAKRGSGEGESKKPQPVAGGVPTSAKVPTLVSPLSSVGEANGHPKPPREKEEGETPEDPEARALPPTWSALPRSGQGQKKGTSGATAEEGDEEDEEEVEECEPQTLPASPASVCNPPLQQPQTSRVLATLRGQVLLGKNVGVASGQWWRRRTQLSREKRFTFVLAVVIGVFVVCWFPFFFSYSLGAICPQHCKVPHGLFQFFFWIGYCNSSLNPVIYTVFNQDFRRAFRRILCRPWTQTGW
T1 sequence (P22086 whole entry, looked up): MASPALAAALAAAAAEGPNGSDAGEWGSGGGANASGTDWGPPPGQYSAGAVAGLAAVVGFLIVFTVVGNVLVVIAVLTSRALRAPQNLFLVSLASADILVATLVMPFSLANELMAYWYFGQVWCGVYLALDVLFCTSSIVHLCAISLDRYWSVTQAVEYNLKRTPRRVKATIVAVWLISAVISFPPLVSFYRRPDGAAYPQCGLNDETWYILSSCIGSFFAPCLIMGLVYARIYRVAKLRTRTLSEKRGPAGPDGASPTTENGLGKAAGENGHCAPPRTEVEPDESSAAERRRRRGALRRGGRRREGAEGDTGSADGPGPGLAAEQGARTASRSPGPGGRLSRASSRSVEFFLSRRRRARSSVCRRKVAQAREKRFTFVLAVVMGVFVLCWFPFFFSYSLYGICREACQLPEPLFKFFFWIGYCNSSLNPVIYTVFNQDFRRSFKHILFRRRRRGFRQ
T1 sequence (P22909 whole entry, looked up): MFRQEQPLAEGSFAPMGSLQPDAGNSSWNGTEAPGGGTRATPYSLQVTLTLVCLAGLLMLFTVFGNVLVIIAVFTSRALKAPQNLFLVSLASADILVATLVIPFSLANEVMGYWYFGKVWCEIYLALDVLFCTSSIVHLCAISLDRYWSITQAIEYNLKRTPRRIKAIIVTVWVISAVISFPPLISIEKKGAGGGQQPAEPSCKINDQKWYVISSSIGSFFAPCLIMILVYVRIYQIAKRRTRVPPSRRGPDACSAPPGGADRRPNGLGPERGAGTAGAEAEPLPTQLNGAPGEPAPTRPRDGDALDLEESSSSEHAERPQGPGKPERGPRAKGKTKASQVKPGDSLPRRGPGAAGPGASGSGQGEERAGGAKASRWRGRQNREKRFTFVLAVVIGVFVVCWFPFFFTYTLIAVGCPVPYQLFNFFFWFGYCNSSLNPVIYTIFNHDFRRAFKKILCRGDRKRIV

Regarding `CN1c2c(Cl)cccc2CC1C1=NCCN1` (stereo not drawn), the Prejunctional agonist potency in assay [1] was found to be 0.3. Further, the ED40 with Rattus norvegicus [2] was 1.4 µg/kg; with Rattus norvegicus [6], “Agonist”. In the assay with Rattus norvegicus [3], the ED25 was determined as 2.2 µg/kg. For the same molecule, the Postjunctional agonist potency in assay [4] turned out to be 3.5. In addition, the Prejunctional antagonist potency entry in assay [5] is “Agonist”.
`c1ccc(COCCN2c3ccccc3CC2C2=NCCN2)cc1` (stereo not drawn): the Prejunctional antagonist potency in assay [7] was 0.05. The Postjunctional antagonist potency in [8] turned out to be 18. In addition, in [1], the Prejunctional agonist potency came to 0. Further, the Postjunctional agonist potency in [4] came to 0.
Take `c1ccc2c(c1)CC(C1=NCCN1)O2` (stereo not drawn): the Prejunctional antagonist potency in assay [7] came out at 1.7. For the same molecule, in [8], the Postjunctional antagonist potency worked out at 0.16. Moreover, in assay [1], the Prejunctional agonist potency came to 0. Besides, the Postjunctional agonist potency in assay [4] turned out to be 0.01.
In the same order, the values of `c1ccc2c(c1)CC(C1=NCCN1)C2` are 0.4, 0.8, 0 and 0.
For `CN1c2cc(Cl)ccc2CC1C1=NCCN1` (stereo not drawn), the Prejunctional agonist potency in assay [1] worked out at 0.019. The Postjunctional agonist potency in assay [4] was 0.67. Besides, the Prejunctional antagonist potency result in assay [5] is “Agonist”.
Molecule `CNC[C@H](O)c1cccc(O)c1` [PHENYLEPHRINE] gave an ED40 with Rattus norvegicus [2] of 0.9 µg/kg.
For the molecule `CN1c2cccc(F)c2CC1C1=NCCN1` (stereo not drawn), the Prejunctional agonist potency in assay [1] turned out to be 1. In addition, the DR2 with Rattus norvegicus [9] came to 0.0008 mg/kg. Also, in the assay with Rattus norvegicus [3], the ED25 amounted to 0.8 µg/kg. Besides, in [4], the Postjunctional agonist potency came to 6. Moreover, in the assay with Rattus norvegicus [10], the ED40 result is “Agonist”. For the same molecule, the Prejunctional antagonist potency entry in [5] was “Agonist”.
On to `CN1c2cccc(Br)c2CC1C1=NCCN1` (stereo not drawn), for which the Prejunctional agonist potency in [1] amounted to 0.34. In addition, the ED40 in the assay on Rattus norvegicus [2] came to 0.3 µg/kg. Also, the ED25 with Rattus norvegicus [3] is 1.1 µg/kg. The Postjunctional agonist potency in assay [4] amounted to 3.4. The Prejunctional antagonist potency entry in assay [5] was “Agonist”.
Turning to `CN1c2cccc(O)c2CC1C1=NCCN1` (stereo not drawn), the Prejunctional agonist potency in [1] stood at 0.16. In addition, the ED40 in the assay with Rattus norvegicus [2] is 0.3 µg/kg; with Rattus norvegicus [10], “Agonist”. Besides, the ED25 with Rattus norvegicus [3] turned out to be 0.2 µg/kg. Also, in assay [4], the Postjunctional agonist potency stood at 6.7. Also, the Prejunctional antagonist potency result in [5] is “Agonist”.
For the molecule `COc1cccc2c1CC(C1=NCCN1)N2C` (stereo not drawn), the Prejunctional antagonist potency in assay [7] is 0.27. Further, the Prejunctional agonist potency in [1] worked out at 0. In addition, the Postjunctional agonist potency in [4] came out at 0.62.
Turning to `CCN1c2ccccc2CC1(C)C1=NCCN1` (stereo not drawn), the Prejunctional antagonist potency in [7] turned out to be 0.1. Also, in assay [1], the Prejunctional agonist potency turned out to be 0. For the same molecule, the Postjunctional agonist potency in assay [4] came out at 0.03.
Take `CN1c2ccc(Cl)cc2CC1C1=NCCN1` (stereo not drawn): the Prejunctional antagonist potency in assay [7] is 6.8. Further, the ED25 entry in the assay on Rattus norvegicus [11] was “Antagonist”. Also, in [1], the Prejunctional agonist potency stood at 0. Moreover, the ED40 with Rattus norvegicus [2] was 14.3 µg/kg; with Rattus norvegicus [6], “Agonist”. In the assay with Rattus norvegicus [9], the DR2 is 0.0127 mg/kg. In addition, the Postjunctional agonist potency in assay [4] was determined as 2.
As to `CCN1c2ccc(Cl)cc2CC1C1=NCCN1` (stereo not drawn), in assay [7], the Prejunctional antagonist potency came out at 8. Further, the ED25 entry with Rattus norvegicus [11] was “Antagonist”. For the same molecule, the Prejunctional agonist potency in [1] was 0. The values for the ED40 in the assay on Rattus norvegicus [2] and in the assay with Rattus norvegicus [6] were 4.2 µg/kg and “Agonist”, respectively. Besides, the DR2 in the assay with Rattus norvegicus [9] came out at 0.0059 mg/kg. For the same molecule, the Postjunctional agonist potency in assay [4] worked out at 5.
For the molecule `Nc1cc(Cl)c(N=C2NCCN2)c(Cl)c1` [APRACLONIDINE], the ED40 in the assay with Rattus norvegicus [2] came out at 0.7 µg/kg. Also, the ED25 in the assay with Rattus norvegicus [3] was 0.4 µg/kg.
As to `COc1cccc2c1N(C)C(C1=NCCN1)C2` (stereo not drawn), the Prejunctional agonist potency in [1] came to 0.4. In addition, in [4], the Postjunctional agonist potency is 8. Besides, the Prejunctional antagonist potency entry in assay [5] was “Agonist”.
In the case of `CCC1(C2=NCCN2)Cc2ccccc2N1C` (stereo not drawn), the Prejunctional antagonist potency in assay [7] is 0.005. Further, the Postjunctional antagonist potency in [8] was under 0.012. The Prejunctional agonist potency in [1] turned out to be 0. For the same molecule, the Postjunctional agonist potency in assay [4] was 0.
